Platelet DG rel: platelet dense granule release activity. human platelet-rich plasma, SFLLRN dense granule ATP release, luminescence. inhibition, %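 (compounds screened at 7.5 µM in platelet-rich plasma)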. 300,000 compounds, 0.22% hits. AID 1663;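 active means mean replicate score, as percent of positive control, at or above 50; inconclusive means mean below 50 but at least one replicate at or above 50; inactive means mean and every replicate below 50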
Runt-SMMHC FRET: inhibitors of human RUNX1 Runt domain binding to CBFb-SMMHC; 220,000 compounds, 0.74% hits; Q01196+Q13951; Cerulean-Runt/Venus-CBFb-SMMHC FRET ratio 530/480, 1 h; inhibition, % at 20 µM;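 active means mean inhibition across duplicate retests at 20 µM reaching about 50%, limit read from the data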;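 further: inhibitors lower the FRET ratio by blocking Runt binding to CBFb-SMMHC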
Rce1 inh: inhibitors of yeast Ras-converting enzyme; Q03530; yeast membranes, quenched prenylated peptide cleavage fluorescence; calls only; 290,000 compounds, 0.27% hits; AID 2563;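 active means fall in fluorescence gain of 50% or more versus controls, with final raw signal at or below 3038400; inconclusive means same 50% fall but final raw signal above 3038400; inactive means fall in fluorescence gain under 50%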
Target sequence (Q03530 whole entry, looked up): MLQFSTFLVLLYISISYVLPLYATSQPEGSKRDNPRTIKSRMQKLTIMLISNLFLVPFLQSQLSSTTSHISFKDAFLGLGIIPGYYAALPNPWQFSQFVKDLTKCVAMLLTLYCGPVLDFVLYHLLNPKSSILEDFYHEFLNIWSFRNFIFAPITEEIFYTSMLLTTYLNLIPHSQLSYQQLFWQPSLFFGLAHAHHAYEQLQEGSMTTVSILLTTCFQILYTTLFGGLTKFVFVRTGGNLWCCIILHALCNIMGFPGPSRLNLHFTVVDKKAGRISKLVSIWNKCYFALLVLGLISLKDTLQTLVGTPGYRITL
Runt-CBFb FRET: Runt domain-CBFb interaction inhibition; Cerulean-Runt/Venus-CBFb FRET ratio 530/480, 1 h; AID 1496; inhibition, % at 20 µM; 220,000 compounds, 0.46% hits; Q01196+Q13951;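 active means inhibition over about 50% at 20 µM in the single-dose screen, limit read from the data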
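Measured by: fluorescence energy transfer, 422 nm excitation, 530/480 nm emission; test system: Cerulean-tagged RUNX1 Runt domain (FRET donor) fusion protein; buffer or medium: Tris pH 7.5 buffer with BSA; compound: one dose, 20 µM compound, 1% DMSO; times: two 1 h room-temperature incubations shielded from light; benchmarks: unlabeled CBFb 5 µM, positive control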
RanGTP-Imp inh: inhibitors of RanGTP-importin-beta interaction, primary screen, biochemical, FRET, CFP-Ran, YFP-importin-beta, homogeneous. cell-free CFP-Ran/YFP-importin-beta FRET ratio. inhibition, % (test concentration not listed). 300,000 compounds, 1.1% hits. AID 2216;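 active means more than half of the replicate wells show a fall in the fluorescence ratio signal beyond about 16%, limit read from the data, passing the limit was not always enough; inconclusive means exactly half of the replicate wells pass the set limit; inactive means fewer than half of replicates pass the limit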
Runt-CBFb TRFRET: disrupts human RUNX1 Runt domain binding to CBFb | shares compounds with Runt-CBFb FRET | TR-FRET RUNX1 Runt domain-CBFb binding | inhibition, % at 20 µM | 480 compounds, 20% hits | AID 1502; in the data active means inhibition above about 40%
A number is an active result; – = inactive; ? = inconclusive; · = no result shown. In the library only some 1.8% were active in any assay of this set; here they are far more common.

SMILES | Platelet DG rel | Runt-SMMHC FRET | Rce1 inh | Runt-CBFb FRET | RanGTP-Imp inh | Runt-CBFb TRFRET
O=C(C[n+]1cccc2ccccc21)c1ccccc1 | – | – | – | – | – | ·
CC(/C=C/C(=O)c1ccc(C)cc1)=C\c1ccccc1 | – | – | – | – | – | ·
COc1cc(OC)cc(C(=O)/C=C2\Sc3ccccc3N2C)c1 | – | – | – | 57 | – | –
COc1ccccc1N(Cc1ccccc1)S(=O)(=O)c1cccc(C(=O)NC2CC(C)(C)NC(C)(C)C2)c1 | – | · | – | · | – | ·
CCCOc1ccccc1-c1nc2c([nH]1)c(=O)[nH]c(=O)n2C | – | 133 | · | 75 | 75 | –
Cc1cc(N2C(=O)C=CC2=O)c([N+](=O)[O-])cc1C | – | – | – | 53 | · | –
COc1ccc2c(CC(=O)N[C@@H](Cc3ccccc3)C(=O)O)cc(=O)oc2c1C | – | · | – | · | – | ·
CN1C=CC2=C(C#N)C(N)C(C#N)(C#N)C(c3ccccc3)C2C1 (stereo not given) | – | 62 | – | 71 | 40 | –
O=[N+]([O-])c1ccc(C2CC(c3ccccc3)=Nc3ccccc3S2)cc1 (stereo not given) | – | – | – | 56 | – | –
O=C(/C=C/c1ccc(Cl)c(Cl)c1)NC1=NCCS1 | – | – | – | – | – | ·
Cn1c(N/N=C/c2c[nH]c3ccccc23)nc2ccccc21 | – | – | – | – | – | ·
CC1OC23CCCCC2C(C#N)(C(=N)O3)C1(C#N)C#N (stereo not given) | – | – | – | – | – | ·
Cc1ccc(S(=O)(=O)Nc2cccc(C(=O)NCc3cccnc3)c2)cc1F | – | · | – | · | – | ·
CCOC(=O)c1cc2c(=O)n3ccccc3nc2n(Cc2ccco2)c1=NC(=O)c1ccc(OC)cc1OC | – | 86 | – | 70 | 29 | 52
COc1cc(/C=C(\C#N)c2nc3ccccc3[nH]2)cc(Br)c1OCc1ccc(F)cc1 | – | 106 | – | 54 | – | –
COc1cccc(NC(=O)c2cncs2)c1 | – | · | – | · | – | ·
Cc1cc(=O)nc2c3ccccc3n(CC(=O)NC(C)c3ccc4c(c3)OCCO4)n12 (stereo not given) | – | · | – | · | – | ·
CN1/C(=C/C(=O)C2CCC2)Sc2ccccc21 | – | – | – | 51 | – | –
CCOC(=O)c1cc2c(=O)n3ccccc3nc2n(CC2CCCO2)c1=NC(=O)/C=C/c1ccccc1 (stereo not given) | – | 86 | · | 81 | – | –
Cn1c(=O)nc2n(Cc3ccccc3)c3ccccc3cc-2c1=O | – | 82 | – | 90 | 121 | –
CN1CCN(C(=S)c2ccc(Br)cc2)CC1 | – | – | – | 50 | ? | –
O=C(Nc1ccccc1CC[N+](=O)[O-])N1CCN(c2ccccc2)CC1 | – | – | – | – | – | ·
COCCNC(=O)/C(C#N)=C/c1cc(Br)c(O)c(OC)c1 | – | – | – | – | – | ·
CC(=O)Nc1c(N)c2ccccc2oc1=O | – | – | – | – | – | ·
Cc1noc(C)c1C(=O)Nc1sc2c(c1C(N)=O)CCCCC2 | – | – | – | – | – | ·
SMILES | Platelet DG rel | Runt-SMMHC FRET | Rce1 inh | Runt-CBFb FRET | RanGTP-Imp inh | Runt-CBFb TRFRET
CCOC(=O)c1cnc2ccc(C)cc2c1Sc1ccc(F)cc1 | – | – | – | 86 | – | –
CCOc1nc(NC(=O)NS(=O)(=O)c2cccc(Cl)c2)nc(-c2ccccc2)n1 | – | – | – | – | – | ·
CCC(C)(C)n1nnnc1C(c1ccc2ncccc2c1)N1CCN(c2ccc(O)cc2)CC1 (stereo not given) | – | – | – | 54 | – | –
COCCN(C(=S)Nc1c(C)cc(C)cc1C)C(C)c1cccnc1 (stereo not given) | – | – | – | 51 | ? | –
Cc1nc2c(sc3nc(N4CCOCC4)c4c(c32)CC(C)(C)OC4)c(-c2ccccc2)c1C(=O)O | – | – | – | – | 23 | ·
Cc1cc2c(c(=O)n1Cc1cccnc1)C(Cc1ccccc1)C(C#N)=C(N)O2 (stereo not given) | – | 86 | – | 58 | 36 | –
COC(=O)c1sccc1NC(=O)c1ccc(C)cc1 | – | · | – | · | – | ·
COc1ccc(OC)c(N(CC(=O)NC2CCCCCC2)S(=O)(=O)c2ccc(C)cc2)c1 | – | · | · | · | – | ·
CCn1nc(C)cc1C(=O)N1CCCC(N(C)CCc2ccc(OC)c(OC)c2)C1 (stereo not given) | – | · | – | · | – | ·
Cc1ccc(C(=O)/C=C\C(=O)c2ccc(C)cc2)cc1 | – | 51 | – | 62 | – | –
CN1/C(=C\C(=O)c2cccs2)Sc2ccccc21 | – | 94 | – | 52 | ? | –
CSc1ccc(C(=S)N2CCN(C)CC2)cc1 | – | – | – | 54 | – | –
Cn1c(=O)[nH]c(=O)c2c1nc(SCCN1CCCCC1)n2CCCc1ccccc1 | · | – | · | 52 | · | –
CC(C)(C)CC(C)(C)NC(=S)Nc1ccc2nc(-c3ccccn3)c(-c3ccccn3)nc2c1 | – | – | – | – | – | ·
Cc1ccc(Cn2c(SCCN3CCCCC3)nc3c2c(=O)[nH]c(=O)n3C)cc1 | – | – | – | 50 | – | –
CCCCn1c(N)c(N(CC)C(=O)c2cccc(OC)c2)c(=O)[nH]c1=O | – | – | – | – | – | ·
COC(=O)C(C)n1nnc2sc(-c3ccccc3)cc2c1=O (stereo not given) | – | 124 | – | 58 | · | –
N#CC1(C#N)COC23CCCCC2C1(C#N)C(=N)O3 (stereo not given) | – | 80 | – | 63 | 31 | –
CC1CN(c2cc(=O)n(-c3ccc(Cl)cc3)c(=O)[nH]2)CC(C)O1 (stereo not given) | · | – | · | – | · | ·
CCOC(=O)C1(Cc2ccc(OC)cc2)CCN(C(=O)c2cncs2)CC1 | – | – | – | 54 | – | –
COC(=O)c1ccc2[nH]c(C)c(CN3CCCC3)c(=O)c2c1 | – | 64 | · | – | – | ·
CCN1CCN(C(=S)c2ccc(O)cc2)CC1 | – | – | – | 54 | – | –
CCOC(=O)C1=C(C)N(c2ccccc2)C(=O)/C1=C\c1ccc(O)c(OC)c1 | – | – | – | 55 | – | 60
COc1cccc2[nH]c3c(Cl)ncnc3c12 | – | – | – | 52 | – | –
Fc1ccc(C2CC(c3ccco3)=Nc3ccccc3S2)cc1 (stereo not given) | – | – | – | 51 | – | –
SMILES | Platelet DG rel | Runt-SMMHC FRET | Rce1 inh | Runt-CBFb FRET | RanGTP-Imp inh | Runt-CBFb TRFRET
CCCCCCc1cc2cc(C(=O)Nc3ccc(OC)cc3)c(=O)oc2cc1O | – | – | – | 65 | 41 | –
COc1ccc(C2c3c(ncn(CCCO)c3=N)Oc3ccc4ccccc4c32)cc1OC (stereo not given) | – | – | – | – | – | ·
COc1c(O)ccc(/C=C(\C#N)c2nc3ccccc3[nH]2)c1[N+](=O)[O-] | – | 100 | – | 74 | 20 | –
O=C(CSc1nc2ccccc2s1)c1ccc(O)cc1O | – | · | – | · | – | ·
C[C@H](NC(=O)c1nc[nH]c1C(=O)N1CCc2ccccc2C1)C(=O)OCc1ccccc1 | – | – | – | – | – | ·
Oc1ccc(C(=S)N2CCN(Cc3ccccc3)CC2)cc1 | – | – | – | 53 | – | –

Assay outcomes deposited in PubChem by several laboratories.
